Screens: PubChem BioAssay, Sanford-Burnham Center for Chemical Genomics
EBI2 block = blocks human EBI2 receptor beta-arrestin signaling. P32249. inhibition, % at 5 µM. EBI2 beta-arrestin recruitment, luminescence, 7a,25-OHC stimulated. AID 651636. 360,000 tested, 0.81% active; in the data active means inhibition above about 38%;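 further: enzyme fragment complementation signal reports receptor beta-arrestin coupling in cells; 0% = agonist plus DMSO wells and 100% = wells without agonist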
Target sequence (P32249 whole entry, looked up, the tested form may be a part): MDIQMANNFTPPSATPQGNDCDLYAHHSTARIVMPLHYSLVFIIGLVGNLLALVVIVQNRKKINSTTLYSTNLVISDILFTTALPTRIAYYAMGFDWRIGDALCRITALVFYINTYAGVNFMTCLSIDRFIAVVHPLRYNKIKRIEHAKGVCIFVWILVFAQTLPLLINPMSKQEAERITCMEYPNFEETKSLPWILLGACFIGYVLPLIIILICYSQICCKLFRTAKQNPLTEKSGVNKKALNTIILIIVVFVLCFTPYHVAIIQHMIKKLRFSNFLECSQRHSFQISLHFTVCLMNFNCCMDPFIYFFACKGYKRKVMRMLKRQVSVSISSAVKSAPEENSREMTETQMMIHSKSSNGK
APJ ag = APJ receptor agonism | P35414 | CHO-K1 APJ PathHunter beta-arrestin, luminescence; 0% DMSO wells, 100% apelin | activation, % at 20 µM | 330,000 tested, 0.11% active | AID 2520;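 active means activation more than six SD over the plate average, tested at 20 µM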;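 further: 0% = DMSO alone and 100% = apelin-13 at 10 nM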
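Test system – PathHunter CHO-K1 APJ (AGTRL-1) beta-arrestin reporter cells · Input – 1000 cells/well · Compound – single test compound dose, 20 µM final, 1% DMSO · Times – compound stimulation 90 min at 25 °C, detection 60 min · Technique – beta-gal luminescence · Read-out basis – APJ–arrestin association signal · Control set – negative DMSO alone, positive Apelin-13 at 10 nM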
APJ antag = blocks the human apelin receptor APJ. P35414. 330,000 tested, 0.32% active. CHO-K1 APJ beta-arrestin complementation, luminescence. inhibition, % at 20 µM. AID 2521;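 active means inhibition above about 40% at 20 µM, limit read from the data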;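 further: cells challenged with 10 nM apelin-13 agonist together with compound; plate controls were apelin-13 plus DMSO wells for no effect and DMSO wells lacking apelin-13 for full effect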
CXCR6 block = inhibitors of human CXCR6 receptor | O00574 | CHO-K1 PathHunter CXCR6 beta-arrestin, luminescence | inhibition, % at 20 µM | 360,000 tested, 0.36% active | AID 602244; in the data active means inhibition above about 34%, passing the limit was not always enough;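 further: antagonist mode with CXCL16 agonist at 10 nM final; 0% = 10 nM CXCL16 with DMSO and 100% = unstimulated wells without agonist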
CCR6 antag = CCR6 (human) receptor antagonism; P51684; CHO-K1 CCR6 PathHunter beta-arrestin, luminescence, CCL20-stimulated; inhibition, % at 20 µM; 340,000 tested, 0.49% active; AID 493098;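 active means compounds whose inhibition of the agonist-driven luminescence signal at 20 µM reaches about 50%, limit read from the data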;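 further: cells stimulated with CCL20 at 14 nM final; plate controls were DMSO with CCL20 for no effect and DMSO without agonist for full effect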
EBI2 conf = confirmation of human EBI2 receptor antagonists; EBI2 beta-arrestin luminescence, 7a,25-OHC antagonism; inhibition, % at 5 µM; shares compounds with EBI2 block; AID 651997; 2,400 tested, 29% active;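 active means inhibition of at least 50%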
EBI2 agonist = counter-screen for EBI2 antagonists: EBI2 agonist activity; 2,400 tested, under 10 active; shares compounds with EBI2 block; activation, % at 5 µM; AID 652000; EBI2-expressing cells, agonist mode, luminescence, 60 min; 0% vehicle, 100% 7α,25-dihydroxycholesterol control;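 active means activation of at least 50%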
bGal counter = beta-galactosidase inhibition counter-screen. inhibition, % at 5 µM. purified beta-galactosidase, luminescent Galacton Star, 15 min. AID 652176. 2,400 tested, 1% active. shares compounds with EBI2 block;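 active means replicate-average signal at least 3 plate SD below neutral wells, shown as high inhibition, flagging enzyme-inhibiting false positives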;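 further: 0% = DMSO wells with enzyme and 100% = wells lacking enzyme; higher means stronger loss of beta-gal luminescence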
An asterisk follows results filed as active. Only some compounds are listed: those with a hit (about 1.5% of all), similar ones and a draw of the others.

How did CC1(Oc2ccccc2-c2ccn[nH]2)CCN(Cc2ccc(OC(F)(F)F)cc2)C1 (stereo not given) do in these assays?
EBI2 block: 5; CXCR6 block: -3

What do the screens show for `O=C(CNC(=O)c1ccc(S(=O)(=O)N2CCCC2)cc1)N/N=C/c1ccc(Cl)cc1`?
EBI2 block: 60*; APJ ag: 0; APJ antag: -13; CXCR6 block: -8; CCR6 antag: 1; EBI2 conf: 40; EBI2 agonist: 1; bGal counter: -1

What do the screens show for `Cc1ccc2[nH]c3c(c2c1)CN(C(=O)CN1c2ccc(F)cc2CCC1C)CC3` (stereo not given)?
EBI2 block: 46*; APJ ag: 3; APJ antag: -8; CXCR6 block: 3; CCR6 antag: -2; EBI2 conf: 9; EBI2 agonist: 0; bGal counter: 3

What do the screens show for `CCOc1ccccc1CN(Cc1ccco1)S(=O)(=O)c1ccc(-n2cnnn2)c(OC)c1`?
EBI2 block: 49*; CXCR6 block: 14; CCR6 antag: 23; EBI2 conf: 14; EBI2 agonist: 0; bGal counter: 7

How did CCOC(=O)C1=C(O)/C(=C/c2ccc(-c3ccccc3C(=O)O)o2)SC1=Nc1ccc(C)cc1 do in these assays?
EBI2 block: 40; CXCR6 block: 7; CCR6 antag: 24

How did COc1ccc(CNC(=O)C2CCN(C(=O)c3ccc(-c4ccccc4)cc3)CC2)cc1 do in these assays?
EBI2 block: 68*; APJ ag: -3; APJ antag: -6; CXCR6 block: 7; CCR6 antag: 5; EBI2 conf: 44; EBI2 agonist: -1; bGal counter: -12

How did CC[C@]12C(=O)N(C)C[C@H]([C@@H]3C(=O)N(Cc4ccccc4)C(=O)[C@@H]31)N2C(=O)c1ccc(C(F)(F)F)cc1 do in these assays?
CCR6 antag: 1

Results for O=C(COc1ccccc1)Nc1ccc2c(c1)C(=O)N(CC1CCCO1)C2=O (stereo not given) ?
EBI2 block: 45*; APJ ag: -4; APJ antag: -4; CXCR6 block: -3; CCR6 antag: 6; EBI2 conf: 21; EBI2 agonist: 0; bGal counter: 8

What do the screens show for `N#C/C(=C\c1cn(CCOc2ccccc2)c2ccccc12)C(=O)NCc1ccco1`?
EBI2 block: 46*; APJ ag: -7; APJ antag: 9; CXCR6 block: 8; CCR6 antag: 29; EBI2 conf: 22; EBI2 agonist: 0; bGal counter: 8

How did O=C(c1ccc(Br)cc1)c1cc(-c2ccccn2)c(N2CCOCC2)s1 do in these assays?
EBI2 block: 37*; APJ ag: -3; APJ antag: 13; CXCR6 block: 3; CCR6 antag: 27; EBI2 conf: 39; EBI2 agonist: -2; bGal counter: -16

Results for COc1ccc(-n2c(Cc3cccn3C)nnc2SCC(=O)Nc2ccccc2OC)cc1 ?
EBI2 block: 45*; APJ ag: 0; APJ antag: 8; CXCR6 block: -8; CCR6 antag: 6; EBI2 conf: 31; EBI2 agonist: 1; bGal counter: 10

What do the screens show for `O=C(CNC(=O)c1ccc(Br)cc1)OC1CCOC1=O` (stereo not given)?
EBI2 block: -12; CXCR6 block: -5

What do the screens show for `Nc1nc(N)c2cc(CNc3ccc(Cl)c(Cl)c3)ccc2n1`?
EBI2 block: -25; CXCR6 block: 14

What do the screens show for `COc1cc2nc(CN3CCN(C(c4ccccc4)c4ccccc4)CC3)[nH]c(=O)c2cc1OC`?
APJ ag: -1; APJ antag: -7

How did COc1ccc(C(O)c2nc(-c3ccncc3)cs2)cc1 (stereo not given) do in these assays?
EBI2 block: -3; CXCR6 block: -9

Results for O=C(COc1ccc(Cl)cc1)N1CCN(S(=O)(=O)c2ccccc2)CC1 ?
EBI2 block: 87*; APJ ag: 3; APJ antag: -9; CXCR6 block: -2; CCR6 antag: 5; EBI2 conf: 68*; EBI2 agonist: -1; bGal counter: -15

What do the screens show for `COc1cc2ccccc2cc1C(=O)NC1CCCC1`?
EBI2 block: 7; APJ ag: 1; APJ antag: 4; CXCR6 block: -1; CCR6 antag: 1

Results for COc1ccc(-n2c(Cc3cccn3C)nnc2SCC(=O)Nc2ccccc2C)cc1 ?
EBI2 block: 55*; APJ ag: -3; APJ antag: 12; CXCR6 block: 10; CCR6 antag: 16; EBI2 conf: 23; EBI2 agonist: -1; bGal counter: -6

What do the screens show for `COc1ccc(S(=O)(=O)N2CCN(C(=O)CCOc3ccccc3)CC2)cc1OC`?
EBI2 block: 5; APJ ag: -4; APJ antag: 4; CXCR6 block: -4; CCR6 antag: 7

Results for Cc1ccc(Cc2c(-c3ccccc3)nc3c(Cl)cc(C(F)(F)F)cn23)cc1 ?
EBI2 block: -16; CXCR6 block: 5

Results for COC(=O)[C@]12CCCCC=C1N(Cc1ccco1)C(=O)[C@H](CC(=O)NCC13CC4CC(CC(C4)C1)C3)C2 ?
EBI2 block: 4; CXCR6 block: 14

Results for CCN(Cc1ccccc1)C(c1cccs1)c1nnnn1C1CCCCC1 (stereo not given) ?
EBI2 block: 49*; APJ ag: -2; APJ antag: 19; CXCR6 block: 16; CCR6 antag: 29; EBI2 conf: 19; EBI2 agonist: -1; bGal counter: -13

Results for CC(=O)NCCCNC(=S)NCCCN(Cc1ccc(Cl)cc1)c1ccc(Br)cn1 ?
EBI2 block: 10; CXCR6 block: 11

Results for CC1=C(C(=O)N(C(C)C)C(C)C)CC(CC(=O)NCc2ccco2)C(=O)N1Cc1ccc(C(C)(C)C)cc1 (stereo not given) ?
EBI2 block: 4; CXCR6 block: 4

What do the screens show for `Cc1ccc(C(O)c2ncc(-c3ccccc3Cl)[nH]2)c(C)c1` (stereo not given)?
EBI2 block: -3; CXCR6 block: -4

Results for O=C(/C=C/c1ccc(F)cc1)NC(=S)N1CCN(Cc2ccccc2)CC1 ?
EBI2 block: 35; APJ ag: 0; APJ antag: -3; CXCR6 block: 11; CCR6 antag: 15
